KCNQ1 block – blocks the human KCNQ1 potassium channel; P51787; actives 1.3% (n = 310,000); B-score at 10 µM; CHO-K1 KCNQ1, FluxOR thallium flux fluorescence; active compounds read high;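 active means compounds whose thallium flux B-score, printed positive for inhibition, exceeds three library SD while starting fluorescence stays within three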;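 further: channel opened by potassium depolarization with thallium stimulus after 20 min compound exposure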
KCC2 mod – modulators of human KCC2 chloride dependent transport | KCC2 cells, thallium flux FluoZin-2 fluorescence | Q9H2X9 | actives 2.2% (n = 190,000) | B-score of Tl+ flux slope (higher = more flux/activation; lower = inhibition) at 10 µM;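 active means thallium flux slope and its plate-corrected score both differing from the plate sample mean at a set confidence after two filtering rounds, in either direction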;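 further: slope of fluorescence scaled to starting intensity during 10 to 20 s after thallium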
Target sequence (Q9H2X9 whole entry, looked up): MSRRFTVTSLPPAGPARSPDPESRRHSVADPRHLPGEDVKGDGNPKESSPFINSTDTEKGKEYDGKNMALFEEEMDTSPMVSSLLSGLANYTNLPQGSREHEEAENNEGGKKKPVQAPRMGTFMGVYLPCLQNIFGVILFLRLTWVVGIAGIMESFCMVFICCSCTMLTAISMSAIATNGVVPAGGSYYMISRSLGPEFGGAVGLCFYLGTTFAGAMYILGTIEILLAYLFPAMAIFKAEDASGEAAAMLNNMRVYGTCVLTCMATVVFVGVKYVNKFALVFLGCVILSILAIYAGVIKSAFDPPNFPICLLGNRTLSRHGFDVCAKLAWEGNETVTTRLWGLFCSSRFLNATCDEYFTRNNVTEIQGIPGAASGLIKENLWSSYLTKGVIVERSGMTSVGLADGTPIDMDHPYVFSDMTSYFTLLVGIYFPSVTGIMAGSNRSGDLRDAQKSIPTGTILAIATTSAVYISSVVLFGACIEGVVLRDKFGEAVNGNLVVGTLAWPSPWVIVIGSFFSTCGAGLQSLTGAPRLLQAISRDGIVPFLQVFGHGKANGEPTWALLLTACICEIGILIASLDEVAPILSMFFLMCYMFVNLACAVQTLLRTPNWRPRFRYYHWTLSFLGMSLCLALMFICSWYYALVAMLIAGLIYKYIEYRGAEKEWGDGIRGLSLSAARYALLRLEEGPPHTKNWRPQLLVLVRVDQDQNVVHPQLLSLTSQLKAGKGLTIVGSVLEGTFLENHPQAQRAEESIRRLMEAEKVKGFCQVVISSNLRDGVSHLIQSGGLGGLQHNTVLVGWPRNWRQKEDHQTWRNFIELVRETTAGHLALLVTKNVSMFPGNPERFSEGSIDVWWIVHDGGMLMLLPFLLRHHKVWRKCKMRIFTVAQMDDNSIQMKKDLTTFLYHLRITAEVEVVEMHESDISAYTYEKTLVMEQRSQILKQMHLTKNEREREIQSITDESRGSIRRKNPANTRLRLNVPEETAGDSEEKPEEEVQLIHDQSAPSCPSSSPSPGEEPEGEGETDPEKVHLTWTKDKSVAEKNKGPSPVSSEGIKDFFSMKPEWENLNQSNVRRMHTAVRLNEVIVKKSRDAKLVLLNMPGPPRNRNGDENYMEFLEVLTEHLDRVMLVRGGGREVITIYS
AI-2 QS modul – modulates the Vibrio harveyi AI-2 quorum sensing system; actives 0.4% (n = 300,000); Vibrio harveyi JMH597 AI-2 luminescence/OD600 ratio, 9 h; active compounds read low; strain lacks LuxN and CqsS sensors; 0 = neutral-control median; activity change, % at 7.5 µM; in the data active means activity change below about -75%, passing the limit was not always enough;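 further: luminescence divided by OD600 gain over 9 h not by final OD600 alone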
KCNQ1 pot – human KCNQ1 channel potentiation or activation; P51787; B-score at 10 µM; actives 0.35% (n = 310,000); CHO-K1 KCNQ1, thallium flux FluxOR fluorescence; active compounds read high;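 active means fluorescence ratio B-score, a plate-corrected score, at least three library SD, with initial intensity B-score within 5 SD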
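Schedule – 37 °C overnight plating, 90-min dark dye load, 20-min compound pretreatment · System – stable KCNQ1 CHO-K1 line · Probe or stimulus – thallium- and potassium-containing depolarizing buffer · Measured by – kinetic FluxOR fluorescence, 10 s baseline plus 110 s post-stimulus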
Mot1-301 SUMO – blocks SUMOylation pathway, rescuing yeast Mot1-301 growth. S. cerevisiae Mot1-301 growth rescue, ATP luminescence, 38.5C; percent above DMSO median, 100 means doubled. growth rescue, % at 18.8 µM. actives 1% (n = 320,000);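 active means every valid replicate shows activation above 250% relative to neutral control wells; inactive means the rest, any valid replicate at or below 250%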;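 further: OY570 slx delta 5 strain wells were the positive control but not used for scaling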
hERG rescue – shields human hERG channel from block by proarrhythmic agents; Q12809; CHO-hERG, FluxOR thallium flux, dofetilide IC70 present; activation (rescue from dofetilide block), less the hit threshold, % at 10 µM; actives 0.51% (n = 310,000);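 active means activation above the mean of controls blocked by dofetilide plus 5 SD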;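 further: thallium influx through hERG after potassium depolarization seen as dye fluorescence rise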
* hit, by the source's call; i = inactive; ? = inconclusive; nt = no result shown; + = active, no number. A selection: hits, their analogues and other compounds. The true share with any hit is near 4.2%.

SMILES | KCNQ1 block | KCC2 mod | AI-2 QS modul | KCNQ1 pot | Mot1-301 SUMO | hERG rescue
CC1CCN(CCCNC(=O)c2ccc(CSCc3cccc(Cl)c3)o2)CC1 | i | 0.64 | 11 | i | -3 | -13
COc1cccc(CCNC(=O)CC2C(=O)NCCN2Cc2ccc(C)o2)c1 (stereo not drawn) | i | nt | -7 | i | 15 | -7
CN(C)S(=O)(=O)c1cccc(COC(=O)c2ccc3c(c2)OCO3)c1 | i | -0.86 | 27 | i | 12 | -11
CC1(c2ccc([N+](=O)[O-])cc2)CC(C)(C)N(C(=O)c2ccccc2)c2ccccc21 (stereo not drawn) | 6* | -0.93 | 10 | i | nt | -17
Cc1cc(NC(=O)CSc2nc3ccccc3n2CCC#N)no1 | i | -0.95 | 21 | i | -23 | 4.9*
Cc1ccc(/C=C/C2=Cc3c(sc(NC(=O)CSc4n[nH]c(N)n4)c3C#N)C(C)(C)C2)o1 | 6* | 0.55 | 32 | i | 8 | -15
COC(=O)N/N=C/c1ccc(-c2cccc(Cl)c2)o1 | i | -1.7 | 8 | i | 456 | -10
CC(Oc1ccc(Cl)cc1)C(=O)Nc1sccc1C(N)=O (stereo not drawn) | i | -0.26 | 1 | i | -3 | 6.6*
N#CC1=C(N)SC(N)=C(C#N)C1c1cccc(Oc2ccccc2)c1 | 8* | -1.2 | 18 | i | -20 | -9
COc1ccc(NC(=O)C/C(C)=N/NC(=O)c2ccccn2)c(OC)c1 | i | nt | 11 | i | 0 | -2
Cc1cc(C)cc(OCC(=O)N/N=C/c2ccc([N+](=O)[O-])o2)c1 | i | 1.4 | ? | i | 102 | -21
FC(F)Oc1ccc(NC(=S)NCc2ccccc2)cc1 | i | -0.78 | -13 | i | 133 | -8
CCCN1CCc2c(sc(NC(=O)c3ccc(S(=O)(=O)N(C)c4ccccc4)cc3)c2C(N)=O)C1 | i | nt | 18 | i | -19 | -10
COc1ccc(CN2CCNC(=O)C2CC(=O)N(C)C2CCOCC2)c(F)c1 (stereo not drawn) | i | nt | 20 | i | -1 | -2
CCN1CCCC1CNC(=O)c1ccc2c(c1)NC(=O)/C(=C\c1ccc(C)cc1)S2 (stereo not drawn) | 11* | nt | 18 | i | -25 | -22
COc1ccc(NC(=O)NCCCCc2ccccc2)c(OC)c1 | i | nt | 4 | i | 7 | 4.6*
O=C(CN1C(=O)c2ccccc2S1(=O)=O)Nc1ccccc1 | i | 0.29 | -1 | i | 96 | 0
N#CC1=C(N)SC(N)=C(C#N)C1Cc1ccccc1 | 9* | nt | 15 | i | -15 | -13
N=c1oc2ccc3ccccc3c2cc1C(N)=S | i | 0.097 | 50 | i | nt | -26
Cc1cccc(N=C2NC(=O)/C(=C/C=C/c3ccco3)S2)c1C | i | 4.3* | 35 | i | 20 | -11
COC(=O)c1ccc(NC(=S)NC(=O)c2c(Cl)cnn2C)cc1 | i | 36* | 5 | i | -2 | -6
Cc1oc(/N=C/c2ccc(F)cc2)c(C#N)c1C | i | nt | 3 | i | 71 | 7.7*
O=C(CSc1nnc(-c2ccncc2)o1)NC1CCCCC1 | i | 0.55 | 16 | i | 6 | -7
CCc1nnc(SCC(=O)Nc2ccccc2)nc1CC | i | 0.49 | 10 | i | -18 | 4.9*
Cc1[nH]c2ccccc2c1SCC(=O)N1CCCc2ccccc21 | 6* | 0.014 | 1 | i | -3 | -24
SMILES | KCNQ1 block | KCC2 mod | AI-2 QS modul | KCNQ1 pot | Mot1-301 SUMO | hERG rescue
Cc1ccsc1C(=O)N(C)C1CCS(=O)(=O)C1 (stereo not drawn) | nt | nt | nt | nt | 5 | nt
Cc1cc(C)c2c(-n3cccc3)nn(CC#N)c2n1 | i | -0.16 | 7 | i | -2 | -12
CN(C)S(=O)(=O)Nc1ccc(Oc2ccccc2)cc1 | i | -0.74 | -93* | i | 13 | -15
O=C(/C=C/c1cccs1)NC(=S)Nc1ccccc1 | i | nt | -77* | i | 29 | -6
Cc1ccc(/C(N)=N/OC(=O)CCc2ccccc2)cc1 | i | nt | -77* | i | 42 | 1
O=C(CSc1nc(CCC2CCCC2)nc2ccccc12)NCc1ccc2c(c1)OCO2 | i | 21* | 10 | i | -2 | -8
O=C1c2ccccc2C(=O)N1Cc1ccco1 | i | 0.54 | 0 | i | -13 | -7
FC(F)(F)c1cc(-c2cccs2)nc2cc(-c3cccs3)nn12 | 6* | -0.01 | 13 | i | 12 | -1
CCc1nn(CC(=O)N2CC(C)CC(C)C2)c(=O)c2cccn12 (stereo not drawn) | i | nt | -3 | i | -3 | -5
O=C(O)c1ccc2c(c1)SC1=NS(=O)(=O)CCN12 | i | -0.088 | 14 | i | 0 | -8
Cc1ccc(OCCCCNC2CCCC(C)C2C)c(C)c1 (stereo not drawn) | 6* | 0.4 | 12 | i | 20 | -6
COc1ccccc1C(=O)NC(=O)COC(=O)CNC(=O)c1ccccc1F | nt | nt | nt | nt | -8 | nt
O=C(CSc1nc(-c2ccc(F)cc2)cs1)NC(=O)NCc1ccco1 | i | nt | -22 | i | -4 | 4.9*
CCOCCCNC(=O)c1cn(CC)c2ccc(S(=O)(=O)N(C)C3CCCCC3)cc2c1=O | 7* | nt | 2 | i | -12 | -16
O=C1CCCN1CCC1CCN(C2CC(=O)N(Cc3ccc(N4CCCC4=O)cc3)C2=O)CC1 (stereo not drawn) | i | 1.8 | 19 | i | 63 | -2
CCC(OC(=O)c1nsc(Cl)c1Cl)C(=O)NCc1cccs1 (stereo not drawn) | i | 0.67 | 8 | i | -15 | -8
CC1(C)CC(=O)C2=C(C1)OC(N)=C(C#N)C2c1cc2c(cc1[N+](=O)[O-])OCO2 (stereo not drawn) | 10* | -0.12 | 29 | i | -4 | -24
CN1CCC(Oc2ccccc2Sc2ccccc2)CC1 | i | -0.62 | 37 | i | 74 | -12
O=C(NN=C1CCCC1)c1cccc(Br)c1 | i | nt | 8 | i | 6 | -6
Cc1ccc(S(=O)(=O)NN/C(=N/S(=O)(=O)c2ccccc2)c2ccccc2)cc1 | i | -0.23 | 5 | i | -17 | -13
CC(C)c1ccc(S(=O)(=O)/N=C2\C=C(NS(=O)(=O)c3ccccc3)C(=O)c3ccccc32)cc1 | 18* | nt | 87 | i | -26 | -27
